These results are taken from ChEMBL document CHEMBL1800004, “Discovery of 4-anilinofuro[2,3-b]quinoline derivatives as selective and orally active compounds against non-small-cell lung cancers” (J Med Chem, 2011).

Data set [1] is described as follows: Volume of distribution at steady state in fasted CD-1(Crl) mouse at 2 mg/kg, iv administered as single dose. The data set is classed as ADME, organism-based. Further details: dose 2 mg/kg, route intravenous; call rule not given here. Conditions: in vivo, read-out: Vdss. Put shortly:
(§1)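 Fasted male CD-1 (Crl) mice received a single intravenous dose of 2.0 mg/kg or a single oral dose of 20 mg/kg. Parameters came from mean plasma concentration–time profiles, run by a contract lab.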

In another data set the test system is Lung. The experiment in a line: Drug uptake in lung of orthotropic lung cancer nude mouse model xenografted with human H1229 cells at 120 mg/kg, po administered for 2 weeks. The data set is classed as ADME, organism-based. Details: dose 120 mg/kg, route oral. As to conditions: in vivo, 336 h.
Data set [2] can be described thus: Aqueous solubility of the compound by UV/ vis spectrophotometry. The data set is classed as physicochemical. In a few lines:
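Excess solid was added to doubly distilled water, sonicated 5 min, then stirred overnight at 25 °C to reach equilibrium. After centrifugation, supernatant absorbance was read by UV/vis at 315–420 nm against per-compound standard curves.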

Data set [3] is described as follows: Cmax in fasted CD-1(Crl) mouse at 2 mg/kg, iv administered as single dose. Details: dose 2 mg/kg, route intravenous. Conditions: in vivo. The data set is classed as ADME, organism-based. Put shortly:
(§2)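 Fasted male CD-1 (Crl) mice each received a single intravenous dose of 2.0 mg/kg or a single oral dose of 20 mg/kg, and plasma concentration–time profiles were recorded. For the iv route, Cmax was extrapolated to plasma concentration at time 0. Half-life was derived from terminal time-point windows specified per compound.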

A short description of data set [4]: AUC (0 to infinity) in fasted CD-1(Crl) mouse at 2 mg/kg, iv administered as single dose. It is filed as ADME, organism-based. Further details: time infinity, dose 2 mg/kg, route intravenous. As to conditions: plasma. Put shortly:
as §2

The nature of data set [5]: Mean residence time in fasted CD-1(Crl) mouse at 2 mg/kg, iv administered as single dose. Details: dose 2 mg/kg, route intravenous. The data set is classed as ADME, organism-based. Conditions: in vivo. In a few lines:
as §1

Data set [6] can be described thus: Clearance in fasted CD-1(Crl) mouse at 2 mg/kg, iv administered as single dose. It is filed as ADME, organism-based. Details: dose 2 mg/kg, route intravenous. As to conditions: in vivo. Put shortly: as §2
A short description of data set [7]: Apparent volume of distribution in fasted CD-1(Crl) mouse at 2 mg/kg, iv administered as single dose. It is filed as ADME, organism-based. Further details: dose 2 mg/kg, route intravenous. Conditions: in vivo, read-out: Vz. Put shortly: as §2
Data set [8] in a line: Cmax in fasted CD-1(Crl) mouse at 20 mg/kg, po administered as single dose. Details: dose 20 mg/kg, route oral. As to conditions: in vivo. The data set is classed as ADME, organism-based. Put shortly: as §2
Data set [9] can be described thus: AUC (0 to infinity) in fasted CD-1(Crl) mouse at 20 mg/kg, po administered as single dose. Conditions: plasma. Details: dose 20 mg/kg, route oral, time infinity. It is filed as ADME, organism-based. Put shortly:
as §2

Data set [10] can be described thus: Tmax in fasted CD-1(Crl) mouse at 20 mg/kg, po administered as single dose. It is filed as ADME, organism-based. Details: dose 20 mg/kg, route oral. As to conditions: in vivo. In a few lines:
as §1

Data set [11] can be described thus: Mean residence time in fasted CD-1(Crl) mouse at 20 mg/kg, po administered as single dose. It is filed as ADME, organism-based. Further details: dose 20 mg/kg, route oral. As to conditions: in vivo. In a few lines: as §1
Data set [12] in a line: Oral bioavailability in fasted CD-1(Crl) mouse at 20 mg/kg administered as single dose. It is filed as ADME, organism-based. As to conditions: in vivo. Put shortly: as §1
Data set [13] in a line: Half life in fasted CD-1(Crl) mouse at 2 mg/kg, iv administered as single dose measured after 9 to 27 hrs post dose. As to conditions: in vivo. It is filed as ADME, organism-based. Details: dose 2 mg/kg, route intravenous. In a few lines: as §2
Data set [14] in a line: Half life in fasted CD-1(Crl) mouse at 20 mg/kg, po administered as single dose measured after 2 to 24 hrs post dose. Further details: dose 20 mg/kg, route oral. It is filed as ADME, organism-based. As to conditions: in vivo. Put shortly: as §2

Regarding `C/C(=N\OCCN)c1ccc(Nc2c3ccccc3nc3occc23)cc1.Cl`, the results for the Vd in data set [1] and in data set [7] were 13.5 L/kg and 38.8 L/kg, respectively. For the same compound, the Drug uptake entry in the data set with Lung was “Active”. The same compound registered a solubility in data set [2] of 1050 µg/mL. The values for the Cmax in [3] and in data set [8] were 1490 ng/mL and 1900 ng/mL, respectively. Besides, the values for the AUC(0-inf) in [4] and in data set [9] were 363 ng·h/mL and 2070 ng·h/mL, respectively. Also, the MRT in data set [5] came out at 2.5 h; in [11] it was 3 h. In data set [6], this compound yielded a clearance of 91.9 mL/min/kg. Moreover, in data set [10], the Tmax is 0.5 h. The bioavailability in data set [12] came out at 57.1%. The values for the half-life in data set [13] and in data set [14] were 4.9 h and 3.4 h, respectively.
